The values that follow come from ChEMBL document CHEMBL5338796, “Discovery of a Selective and Orally Bioavailable FGFR2 Degrader for Treating Gastric Cancer” (J Med Chem, 2023).

Series [1] deals with T1, Protein cereblon/Fibroblast growth factor receptor 2 (Homo sapiens, UniProt P21802+Q96SW2). As to the kind of experiment: PROTAC activity at CRBN/FGFR2 in human KATO III stomach cancer cell line assessed as FGFR2 degradation by measuring FGFR2 expression level upto 100 nM measured after 3 hrs by Western blotting analysis. Format: cell-based. In short, it runs like this:
(§1)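 Time course in KATO III cells: FGFR2/β-actin by Western blot at successive treatment times, normalized to DMSO control.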
Background: A western blot detects proteins with antibodies after separation by electrophoresis.

A short description of series [2]: Antiproliferative activity against human HEK293T cells assessed as reduction in cell viability measured for 72 hrs by celltiter-glo reagent based assay. Format: toxicity, HEK-293T. The method in brief:
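Cancer lines KATO III, SNU16, NCI-H716, NCI-H1975, MV-4-11 and HEK293T treated 72 h; antiproliferative IC50 given as mean ± s.d. from three independent biological experiments.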
Background: In ATP-based viability assays light output follows the ATP content of the culture.

Series [3] has as its target T1, Protein cereblon/Fibroblast growth factor receptor 2. As to the kind of experiment: PROTAC activity at CRBN/FGFR2 in human KATO III stomach cancer cell line assessed as FGFR2 degradation by measuring FGFR2 expression level at 100 nM measured after 12 hrs by Western blotting analysis relative to control. In kind it is cell-based. In short, it runs like this: as §1

Series [4] addresses Fibroblast growth factor receptor (Homo sapiens) (UniProt P22607+P11362+P22455+P21802). Nature of the series: Induction of FGFR degradation in human KATO III stomach cancer cell line assessed as reduction in FRS2 phosphorylation at 50 nM measured for 6 hrs. Format: cell-based. The method in brief: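 KATO III cells incubated 6 h with 50 nM compound, then stimulated with FGF1 for 10 min; pFGFR, pPLCγ1 (Tyr783) and pFRS2α immunoblotted.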

The nature of series [5]: Toxicity in ICR mouse assessed as change in liver weight at 20 mg/kg, po measured for 30 days. In kind it is organism-based. As to conditions: in vivo, 720 h, time 30 day. In short, it runs like this:
(§2)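 ICR mice (n = 6) were dosed orally at 20 mg/kg/day for 30 days, alongside vehicle-treated controls. Mortality and clinical signs were checked daily. At the end, body and organ weights were recorded. Heart, liver, spleen, lung and kidney were examined by hematoxylin and eosin staining.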

The nature of series [6]: Hepatotoxicity in ICR mouse assessed as effect on AST level at 20 mg/kg, po measured for 30 days. In kind it is toxicity, organism-based. To be noted: in vivo, 720 h, time 30 day. In short, it runs like this:
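ICR mice given 20 mg/kg/day orally for 30 days (n = 6), vehicle controls; mortality and clinical signs checked daily, then AST/ALT and creatinine, organ weights, haematology and H&E of heart, liver, spleen, lung, kidney.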

The nature of series [7]: Toxicity in ICR mouse assessed as morphological changes in lung at 20 mg/kg, po measured for 30 days by hematoxyin-eosin staining based analysis. In kind it is organism-based. To be noted: in vivo, 720 h, time 30 day. The method in brief: as §2
Series [8] concerns BaF3. As to the kind of experiment: Antiproliferative activity against mouse BaF3 cells expressing Tel-FGFR2 assessed as cell growth inhibition measured after 72 hrs by celltiter-glo reagent based assay. In kind it is functional. To be noted: BaF3, 72 h. In short, it runs like this: (§3)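 Ba/F3 cells stably expressing cytoplasmic TEL-FGFR1, -2, -3 or -4 fusions were treated in 96-well format, final DMSO 0.1%, for 72 h. Viability read by CellTiter-Glo luminescence after 10 min at room temperature. Inhibition calculated from blank- and control-corrected RLU; IC50 from 4-parameter concentration–response fit.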

The nature of series [9]: Volume of distribution at steady state in mice at 3 mg/kg, iv measured at 0.083 to 24 hrs by LC-MS/MS analysis. As to conditions: mouse, in vivo, read-out: Vdss.
Series [10] is described as follows: AUC (0 to infinity) in mouse at 3 mg/kg, iv measured at 0.083 to 24 hrs by LC-MS/MS analysis. To be noted: in vivo.
Series [11] in a line: Toxicity in ICR mouse assessed as morphological changes in spleen at 20 mg/kg, po measured for 30 days by hematoxyin-eosin staining based analysis. Format: organism-based. As to conditions: in vivo, 720 h, time 30 day. In short, it runs like this: as §2
Series [12] is described as follows: Half life in Sprague-Dawley rat at 3 mg/kg, iv measured at 0.083 to 24 hrs by LC-MS/MS analysis. In kind it is ADME, organism-based. To be noted: in vivo, time 0.083-24 hrs. In short, it runs like this: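 Male Sprague Dawley rats, single dose i.v. 3 mg/kg or p.o. 20 mg/kg in 10% Solutol, 85% (10% HP-β-CD in saline), 5% DMSO, pH adjusted to 9–10.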
In series [13] the target is T1, Protein cereblon/Fibroblast growth factor receptor 2. As to the kind of experiment: PROTAC activity at CRBN/FGFR2 in human KATO III stomach cancer cell line assessed as FGFR2 degradation by measuring maximum efficacy at 0.5 to 10000 nM measured for 6 hrs by Western blotting analysis relative to control. In kind it is cell-based. To be noted: dose 0.5-10000 nM. The method in brief: (§4)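 KATO III cells treated for 6 h at the stated concentrations, added from 10 mM DMSO stocks (final DMSO below 0.5%). Cells were washed with PBS and lysed in 2× loading buffer, then run on SDS-PAGE and blotted to PVDF. Anti-FGFR2 was applied overnight at 4 °C, with ECL detection. FGFR2 was expressed as FGFR2/β-actin, normalized to DMSO-treated cells, from three independent biological experiments.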

In series [14] the test system is BaF3. Nature of the series: Antiproliferative activity against mouse BaF3 cells expressing Tel-FGFR4 assessed as cell growth inhibition measured after 72 hrs by celltiter-glo reagent based assay. In kind it is functional. As to conditions: BaF3, 72 h. The method in brief:
as §3

Series [15] concerns the target T1, Protein cereblon/Fibroblast growth factor receptor 2. As to the kind of experiment: PROTAC activity at CRBN/FGFR2 in human KATO III stomach cancer cell line membrane assessed as reduction in membrane bound FGFR2 at 100 nM measured for 6 hrs by flow cytometry analysis. Format: cell membranes. In short, it runs like this: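 Approx. 2 × 10^6 KATO III cells were treated 6 h at 100 nM. They were washed in cold PBS and stained with anti-FGFR2 (1:100, 4 °C, 1 h), then with Alexa Fluor 488 secondary (1:500, 4 °C, 1 h). Surface FGFR2 was read by flow cytometry on at least 100,000 events, with 488 nm excitation and FITC detection at 519 nm.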
A general note: Flow cytometry measures light scatter and fluorescence of single cells or particles in a stream.

The subject of a further series is SNU-16. As to the kind of experiment: Antitumor activity against human SNU-16 cells xenografted in BALB/c nude mouse assessed as reduction in PLCgamma phosphorylation in tumor at 20 mg/kg, po measured at 4 hrs. In kind it is functional, organism-based. The method in brief:
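Female BALB/c nude mice, 5 weeks old (20–22 g), s.c. right-flank SNU-16 implants, randomized by body weight into groups (n = 5) once tumours reached 50–100 mm3. Dosing 20 mg/kg/day intragastric in 0.5% CMC-Na for 15 d; vehicle controls. Tumour width and length measured every 2 days; tumours harvested 4 h after last dose and lysates immunoblotted for pFGFR, FGFR2, pPLCγ, pErk.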

Series [16] concerns the target T1, Protein cereblon/Fibroblast growth factor receptor 2. Nature of the series: PROTAC activity at CRBN/FGFR2 in human KATO III stomach cancer cell line assessed as FGFR2 degradation measured for 6 hrs by immunoblot analysis. Format: cell-based. The method in brief: as §4
Series [17] concerns KATO III stomach cancer cell line. As to the kind of experiment: Induction of cell cycle arrest in human KATO III stomach cancer cell line assessed as accumulation of cells at G0/G1 phase […] by flow cytometry analysis. In kind it is functional, cell-based. In short, it runs like this: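 KATO III cells harvested with EDTA-free trypsin, fixed in cold 70% ethanol overnight at −20 °C, stained with DNA staining solution 30 min at room temperature, analysed by flow cytometry.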

Series [18] can be described thus: Toxicity in ICR mouse assessed as change in spleen weight at 20 mg/kg, po measured for 30 days. Format: organism-based. As to conditions: in vivo, 720 h, time 30 day. The method in brief:
as §2

The source made the active and inactive calls. The calls are words filed in the database; no cut-off is given here.

T1 sequence (P21802 22-821 limits assumed): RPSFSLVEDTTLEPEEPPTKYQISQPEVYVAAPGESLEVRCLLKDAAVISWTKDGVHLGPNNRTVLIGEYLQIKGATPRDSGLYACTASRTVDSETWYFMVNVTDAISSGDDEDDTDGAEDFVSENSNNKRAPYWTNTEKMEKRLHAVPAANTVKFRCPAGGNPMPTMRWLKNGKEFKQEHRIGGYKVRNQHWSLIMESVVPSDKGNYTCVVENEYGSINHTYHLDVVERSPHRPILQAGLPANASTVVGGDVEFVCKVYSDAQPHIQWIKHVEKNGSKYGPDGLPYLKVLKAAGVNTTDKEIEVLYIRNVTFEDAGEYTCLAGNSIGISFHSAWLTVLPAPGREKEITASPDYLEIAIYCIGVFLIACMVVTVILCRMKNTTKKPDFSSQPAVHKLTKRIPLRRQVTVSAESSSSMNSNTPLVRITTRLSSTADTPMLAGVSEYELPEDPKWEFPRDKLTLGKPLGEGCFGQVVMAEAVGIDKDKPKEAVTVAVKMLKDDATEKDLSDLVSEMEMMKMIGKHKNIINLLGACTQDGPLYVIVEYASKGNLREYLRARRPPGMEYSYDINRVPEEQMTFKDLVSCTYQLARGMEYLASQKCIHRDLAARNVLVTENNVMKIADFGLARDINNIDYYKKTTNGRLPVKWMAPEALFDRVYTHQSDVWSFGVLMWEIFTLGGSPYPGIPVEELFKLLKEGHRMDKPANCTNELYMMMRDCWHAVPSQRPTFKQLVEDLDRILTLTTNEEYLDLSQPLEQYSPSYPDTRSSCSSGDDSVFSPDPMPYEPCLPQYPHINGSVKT
T1 sequence (Q96SW2 whole entry partner): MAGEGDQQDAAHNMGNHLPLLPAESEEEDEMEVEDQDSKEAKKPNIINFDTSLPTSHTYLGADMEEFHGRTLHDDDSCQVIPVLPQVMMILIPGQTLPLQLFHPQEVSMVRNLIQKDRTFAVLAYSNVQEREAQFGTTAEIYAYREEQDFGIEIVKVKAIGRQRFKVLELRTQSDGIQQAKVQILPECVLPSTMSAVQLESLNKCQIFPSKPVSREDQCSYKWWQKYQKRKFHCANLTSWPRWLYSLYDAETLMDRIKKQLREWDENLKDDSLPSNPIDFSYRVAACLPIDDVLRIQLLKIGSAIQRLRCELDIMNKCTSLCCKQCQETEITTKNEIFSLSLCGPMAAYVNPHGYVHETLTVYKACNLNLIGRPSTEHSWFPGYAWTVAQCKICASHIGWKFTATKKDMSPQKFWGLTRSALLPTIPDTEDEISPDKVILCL
Chain of Fibroblast growth factor receptor (Homo sapiens) (P11362 whole entry, looked up): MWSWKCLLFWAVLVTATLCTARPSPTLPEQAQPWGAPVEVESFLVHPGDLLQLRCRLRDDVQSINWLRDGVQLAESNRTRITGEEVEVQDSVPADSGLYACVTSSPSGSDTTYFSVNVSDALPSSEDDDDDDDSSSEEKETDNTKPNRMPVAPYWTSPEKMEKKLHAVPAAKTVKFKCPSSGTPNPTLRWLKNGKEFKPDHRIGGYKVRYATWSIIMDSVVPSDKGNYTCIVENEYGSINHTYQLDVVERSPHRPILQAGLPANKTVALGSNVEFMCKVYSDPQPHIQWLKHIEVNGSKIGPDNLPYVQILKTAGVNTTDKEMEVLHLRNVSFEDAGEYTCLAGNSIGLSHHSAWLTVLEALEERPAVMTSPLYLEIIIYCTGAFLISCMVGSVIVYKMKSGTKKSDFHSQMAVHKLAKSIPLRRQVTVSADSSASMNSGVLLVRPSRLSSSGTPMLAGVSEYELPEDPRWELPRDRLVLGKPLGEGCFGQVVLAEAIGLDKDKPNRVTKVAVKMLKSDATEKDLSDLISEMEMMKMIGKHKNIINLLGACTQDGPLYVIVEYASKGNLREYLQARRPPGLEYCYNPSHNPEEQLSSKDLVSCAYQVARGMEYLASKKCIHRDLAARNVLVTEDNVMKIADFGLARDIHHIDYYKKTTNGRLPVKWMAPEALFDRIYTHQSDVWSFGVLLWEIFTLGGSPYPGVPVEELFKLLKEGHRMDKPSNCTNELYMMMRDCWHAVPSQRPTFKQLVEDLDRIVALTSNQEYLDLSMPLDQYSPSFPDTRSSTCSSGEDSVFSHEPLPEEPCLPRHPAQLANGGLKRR
Chain of Fibroblast growth factor receptor (Homo sapiens) (P21802 whole entry, looked up): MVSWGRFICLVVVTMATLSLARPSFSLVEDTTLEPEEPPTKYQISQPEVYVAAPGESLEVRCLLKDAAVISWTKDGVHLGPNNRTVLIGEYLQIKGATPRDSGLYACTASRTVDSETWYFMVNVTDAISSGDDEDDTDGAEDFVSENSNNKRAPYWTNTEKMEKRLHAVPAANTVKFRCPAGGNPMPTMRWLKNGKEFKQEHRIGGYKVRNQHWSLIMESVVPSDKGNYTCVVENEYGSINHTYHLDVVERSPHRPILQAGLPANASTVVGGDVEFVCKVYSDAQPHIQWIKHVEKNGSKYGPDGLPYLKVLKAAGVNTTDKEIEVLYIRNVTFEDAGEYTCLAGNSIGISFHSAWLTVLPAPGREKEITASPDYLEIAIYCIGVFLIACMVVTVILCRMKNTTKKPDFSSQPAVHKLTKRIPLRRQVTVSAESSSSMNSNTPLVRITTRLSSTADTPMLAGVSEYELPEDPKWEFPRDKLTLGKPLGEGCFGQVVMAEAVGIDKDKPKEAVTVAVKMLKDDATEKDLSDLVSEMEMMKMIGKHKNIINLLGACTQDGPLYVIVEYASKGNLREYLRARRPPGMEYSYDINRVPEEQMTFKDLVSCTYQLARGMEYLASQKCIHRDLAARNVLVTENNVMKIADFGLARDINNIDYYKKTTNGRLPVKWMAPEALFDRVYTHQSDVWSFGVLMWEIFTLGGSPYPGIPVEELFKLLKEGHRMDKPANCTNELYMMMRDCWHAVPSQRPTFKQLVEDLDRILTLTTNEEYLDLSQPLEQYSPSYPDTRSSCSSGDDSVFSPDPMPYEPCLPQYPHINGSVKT
Chain of Fibroblast growth factor receptor (Homo sapiens) (P22455 whole entry, looked up): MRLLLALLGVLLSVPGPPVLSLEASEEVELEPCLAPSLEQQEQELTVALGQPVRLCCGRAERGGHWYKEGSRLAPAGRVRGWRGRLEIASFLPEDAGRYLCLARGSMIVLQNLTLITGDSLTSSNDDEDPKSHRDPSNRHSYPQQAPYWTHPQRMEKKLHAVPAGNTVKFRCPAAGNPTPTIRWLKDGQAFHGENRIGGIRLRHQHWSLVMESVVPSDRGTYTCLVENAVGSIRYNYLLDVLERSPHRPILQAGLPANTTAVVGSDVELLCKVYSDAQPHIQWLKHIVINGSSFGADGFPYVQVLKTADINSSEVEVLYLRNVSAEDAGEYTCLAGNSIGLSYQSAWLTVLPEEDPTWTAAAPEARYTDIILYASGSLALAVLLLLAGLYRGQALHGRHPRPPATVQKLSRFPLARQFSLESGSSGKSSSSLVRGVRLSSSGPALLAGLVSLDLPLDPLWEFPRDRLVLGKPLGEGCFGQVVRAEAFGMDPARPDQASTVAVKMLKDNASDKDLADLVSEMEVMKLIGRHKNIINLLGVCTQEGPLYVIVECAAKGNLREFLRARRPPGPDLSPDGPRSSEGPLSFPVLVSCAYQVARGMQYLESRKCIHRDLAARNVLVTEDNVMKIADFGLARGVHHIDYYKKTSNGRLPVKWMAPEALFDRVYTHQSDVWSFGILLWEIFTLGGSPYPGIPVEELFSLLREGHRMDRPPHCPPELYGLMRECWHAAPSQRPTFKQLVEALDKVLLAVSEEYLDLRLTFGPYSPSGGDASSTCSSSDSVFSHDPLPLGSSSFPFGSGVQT
Chain of Fibroblast growth factor receptor (Homo sapiens) (P22607 whole entry, looked up): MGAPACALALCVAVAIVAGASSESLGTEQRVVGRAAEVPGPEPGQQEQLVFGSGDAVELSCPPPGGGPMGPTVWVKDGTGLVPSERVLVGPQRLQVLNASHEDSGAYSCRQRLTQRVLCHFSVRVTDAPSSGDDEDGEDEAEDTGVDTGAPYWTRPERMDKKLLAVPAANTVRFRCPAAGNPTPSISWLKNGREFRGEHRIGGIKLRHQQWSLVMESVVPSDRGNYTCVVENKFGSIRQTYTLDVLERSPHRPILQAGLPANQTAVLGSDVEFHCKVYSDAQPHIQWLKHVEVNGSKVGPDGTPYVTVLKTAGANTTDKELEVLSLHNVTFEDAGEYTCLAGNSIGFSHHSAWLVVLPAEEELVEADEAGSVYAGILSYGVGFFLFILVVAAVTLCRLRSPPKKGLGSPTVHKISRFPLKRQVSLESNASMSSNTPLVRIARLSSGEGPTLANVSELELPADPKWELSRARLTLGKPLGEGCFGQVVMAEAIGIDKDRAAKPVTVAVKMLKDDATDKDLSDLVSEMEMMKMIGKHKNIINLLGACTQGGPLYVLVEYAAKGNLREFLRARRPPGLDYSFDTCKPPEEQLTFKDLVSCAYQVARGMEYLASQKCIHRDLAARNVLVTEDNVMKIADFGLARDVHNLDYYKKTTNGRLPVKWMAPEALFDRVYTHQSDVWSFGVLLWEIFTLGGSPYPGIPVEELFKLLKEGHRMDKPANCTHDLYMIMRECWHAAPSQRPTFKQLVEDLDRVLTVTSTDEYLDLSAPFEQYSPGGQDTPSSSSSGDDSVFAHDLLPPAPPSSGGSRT

In the case of `COc1cc(OC)c(Cl)c(NC(=O)N(C)c2cc(Nc3ccc(N4CCN(C(=O)C5CCN(c6ccc7c(c6)C(=O)N(C6CCC(=O)NC6=O)C7=O)CC5)CC4)cc3)ncn2)c1Cl` (centres undefined), the result (in series [1]; in [4]; in series [15]; with SNU-16; in series [17]) was Active. For the same molecule, in [2], the 50% inhibitory concentration (IC50) at 72 h was greater than 10 µM. The Activity is 90% in series [3]; “Non-Toxic” in [5]; “Non-Toxic” in [6]; “Non-Toxic” in series [7]; “Non-Toxic” in series [11]; “Non-Toxic” in [18]. The IC50 in the series with BaF3 [8] was 0.0103 µM; in the series with BaF3 [14] it was greater than 10 µM. Moreover, the Vd in series [9] came to 6.23 L/kg. The molecule further displayed an AUC(0-inf) in [10] of 422 ng·h/mL. The molecule further had a half-life in [12] of 58.2 min. Besides, the Emax in series [13] came out at 80%. Also, in series [16], the outcome was inactive.

The term IC50 denotes the concentration at which inhibition is half-maximal. In general, AUC(0-inf) refers to total exposure, with the tail of the curve extrapolated. Read a high AUC(0-inf) as more exposure. As usually defined, the half-life is the time in which the quantity being followed falls by half. The low end stands for fast loss, the high end for slow loss.
